Reference: ChEMBL document CHEMBL1145475, “Expression and purification of an active form of the Mycobacterium leprae DNA gyrase and its inhibition by quinolones” (Antimicrob Agents Chemother, 2007)
Activity calls are given as the source filed them. The rule behind the calls is not given here.

Key:
Mycobacterium leprae [1] = experiment: Inhibition of Mycobacterium leprae recombinant DNA gyrase expressed in Escherichia coli assessed as inhibition of pBR322 DNA supercoiling
How it was run: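 His-tagged M. leprae GyrA and GyrB were expressed separately in E. coli, purified by nickel chelate chromatography, and reconstituted (1 U gyrase). Substrate was 0.4 μg relaxed pBR322 in 40 mM Tris-HCl pH 7.5, 25 mM KCl, 20 mM Mg acetate, 2 mM spermidine, 4 mM DTT, tRNA, BSA, and 3 mM ATP, run 1 h at 30°C.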

Mycobacterium leprae [2] = experiment: Effect on Mycobacterium leprae recombinant DNA gyrase expressed in Escherichia coli assessed as enhancement of supercoiled pBR322 DNA cleavage
Mycobacterium leprae [3] = experiment: Antibacterial activity against Mycobacterium leprae at 5 ug/mL after 11 to 18 days; format: functional
Mycobacterium leprae [4] = experiment: Antibacterial activity in Mycobacterium leprae infected mouse foot-pad model assessed as parasite killing at 150 mg/kg/day after 9 months; format: functional
Mycobacterium leprae [5] = experiment: Antibacterial activity in Mycobacterium leprae infected mouse foot-pad model assessed as parasite killing at 25 mg/kg/day after 9 months; format: functional
Mycobacterium leprae [6] = experiment: Antibacterial activity in Mycobacterium leprae infected mouse foot-pad model assessed as parasite killing at 50 mg/kg/day after 9 months; format: functional
Mycobacterium leprae [7] = experiment: Antibacterial activity in Mycobacterium leprae infected mouse foot-pad model assessed as parasite killing at >300 mg/kg/day after 9 months; format: functional
Mycobacterium leprae [8] = experiment: Antibacterial activity in Mycobacterium leprae infected mouse foot-pad model assessed as parasite killing at 15 mg/kg/day after 9 months; format: functional
Mycobacterium leprae [9] = experiment: Antibacterial activity in Mycobacterium leprae infected mouse foot-pad model assessed as parasite killing at >150 mg/kg/day after 9 months; format: functional

Structure (SMILES)	IC50 (Mycobacterium leprae [1])	CC25 (Mycobacterium leprae [2])	Activity (Mycobacterium leprae [3])	other results
COc1c(N2CCNC(C)C2)c(F)cc2c(=O)c(C(=O)O)cn(C3CC3)c12 (stereo not drawn) [GATIFLOXACIN]	2 µg/mL	1 µg/mL		
CC1COc2c(N3CCN(C)CC3)c(F)cc3c(=O)c(C(=O)O)cn1c23 (stereo not drawn) [OFLOXACIN]	10 µg/mL	10 µg/mL	20	Activity (Mycobacterium leprae [4]): >99%
NC1CCN(c2c(F)cc3c(=O)c(C(=O)O)cn(C4CC4)c3c2Cl)C1 (stereo not drawn) [CLINAFLOXACIN]	3 µg/mL	0.6 µg/mL		
N[C@@H]1CN(c2c(F)cc3c(=O)c(C(=O)O)cn([C@@H]4C[C@@H]4F)c3c2Cl)CC12CC2 [SITAFLOXACIN ANHYDROUS]	1 µg/mL	0.5 µg/mL		Activity (Mycobacterium leprae [5]): >99%
CC1CN(c2cc3c(cc2F)c(=O)c(C(=O)O)cn3-c2ccc(F)cc2F)CCN1 (stereo not drawn) [TEMAFLOXACIN]	26 µg/mL	11 µg/mL	29	Activity (Mycobacterium leprae [6]): >99%
CCn1cc(C(=O)O)c(=O)c2cc(F)c(N3CCN(C)CC3)cc21 [PEFLOXACIN]	23 µg/mL		29	Activity (Mycobacterium leprae [7]): >99%
COc1c(N2C[C@@H]3CCCN[C@@H]3C2)c(F)cc2c(=O)c(C(=O)O)cn(C3CC3)c12 [MOXIFLOXACIN]				Activity (Mycobacterium leprae [4]): >99%
C[C@@H]1CN(c2c(F)c(N)c3c(=O)c(C(=O)O)cn(C4CC4)c3c2F)C[C@H](C)N1 [SPARFLOXACIN]	5 µg/mL	1 µg/mL		Activity (Mycobacterium leprae [8]): >99%
C[C@H]1NCc2cc(-c3ccc4c(=O)c(C(=O)O)cn(C5CC5)c4c3OC(F)F)ccc21 [GARENOXACIN]	3.5 µg/mL	3 µg/mL		
O=C(O)c1cn(C2CC2)c2cc(N3CCNCC3)c(F)cc2c1=O [CIPROFLOXACIN]	3.5 µg/mL		32	Activity (Mycobacterium leprae [9]): >99%
C[C@H]1COc2c(N3CCN(C)CC3)c(F)cc3c(=O)c(C(=O)O)cn1c23.C[C@H]1COc2c(N3CCN(C)CC3)c(F)cc3c(=O)c(C(=O)O)cn1c23.O [LEVOFLOXACIN]	7 µg/mL	3 µg/mL		
CCn1cc(C(=O)O)c(=O)c2cc3c(cc21)OCO3 [OXOLINIC ACID]	170 µg/mL			Activity (Mycobacterium leprae [2]): inactive
CCn1cc(C(=O)O)c(=O)c2ccc(C)nc21 [NALIDIXIC ACID]	300 µg/mL			Activity (Mycobacterium leprae [2]): inactive
